Reference: ChEMBL document CHEMBL4619802, “Discovery and Characterization of Pure RhlR Antagonists against Pseudomonas aeruginosa Infections” (J Med Chem, 2020)
Activity calls are given as the source filed them. No cut-off for these calls is given here.

How the values were obtained:
[1] = target: T1, HTH-type quorum-sensing regulator RhlR (Pseudomonas aeruginosa (strain ATCC 15692 / PAO1 / 1C / PRS 101 / LMG12228)) (UniProt P54292); assay: Modulation of RhlR in Pseudomonas aeruginosa assessed as biofilm formation at 10 uM incubated for 24 hrs under static condition by crystal violet staining based assay relative to control
T1 sequence (whole entry): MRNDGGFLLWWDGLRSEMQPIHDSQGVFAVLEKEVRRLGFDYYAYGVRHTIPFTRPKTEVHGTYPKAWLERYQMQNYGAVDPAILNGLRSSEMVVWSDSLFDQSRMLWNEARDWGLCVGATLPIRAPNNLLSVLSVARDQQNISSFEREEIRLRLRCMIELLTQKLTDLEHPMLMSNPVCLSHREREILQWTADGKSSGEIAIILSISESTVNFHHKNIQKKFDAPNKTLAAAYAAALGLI

[2] = target: T1, HTH-type quorum-sensing regulator RhlR (Pseudomonas aeruginosa (strain ATCC 15692 / PAO1 / 1C / PRS 101 / LMG12228)); assay: Agonist activity at Pseudomonas aeruginosa RhlR expressed in Escherichia coli DH5alpha assessed as relative protein activity at 100 uM incubated for 1.5 hrs by luminescence reporter gene assay relative to control
[3] = target: T1, HTH-type quorum-sensing regulator RhlR (Pseudomonas aeruginosa (strain ATCC 15692 / PAO1 / 1C / PRS 101 / LMG12228)); assay: Antagonist activity at Pseudomonas aeruginosa RhlR expressed in Escherichia coli DH5alpha assessed as relative protein activity at 100 uM incubated for 1.5 hrs in presence of N-butyryl-L-homoserine lactone by luminescence reporter gene assay relative to control; parameters: scale not given: the % may be the effect or the level left
Method in brief: (§1)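 E. coli DH5α sdiA mutant carrying RhlR and rhlA::lacZ plasmids, at OD595 0.3 in LB. Compound given with BHL (10 µM per footnote) and 0.4% arabinose, 37 °C for 1.5 h.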

Pseudomonas aeruginosa [4] = assay: Antibacterial activity against Pseudomonas aeruginosa assessed as bacterial growth at 100 uM incubated for 24 hrs relative to control; format: functional
Method in brief: (§2)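 P. aeruginosa overnight culture (OD595 1.0) diluted 1:20 in AB medium (pH 7.5, 1% glucose, casamino acids, arginine) with compound, in borosilicate bottles, 37 °C for 24 h without shaking. Growth taken as OD595 of the suspended culture. Attached cells washed twice with PBS, stained with 0.1% crystal violet for 10 min, dye eluted in ethanol and read at 545 nm.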

[5] = target: T1, HTH-type quorum-sensing regulator RhlR (Pseudomonas aeruginosa (strain ATCC 15692 / PAO1 / 1C / PRS 101 / LMG12228)); assay: Modulation of RhlR in Pseudomonas aeruginosa assessed as biofilm formation at 100 uM incubated for 24 hrs under static condition by crystal violet staining based assay relative to control
[6] = target: T1, HTH-type quorum-sensing regulator RhlR (Pseudomonas aeruginosa (strain ATCC 15692 / PAO1 / 1C / PRS 101 / LMG12228)); assay: Antagonist activity at RhlR in Pseudomonas aeruginosa assessed as rhamnolipid production at 100 uM incubated for 24 hrs by Orcinol staining based assay relative to control; parameters: scale not given: the % may be the effect or the level left
[7] = target: T1, HTH-type quorum-sensing regulator RhlR (Pseudomonas aeruginosa (strain ATCC 15692 / PAO1 / 1C / PRS 101 / LMG12228)); assay: Antagonist activity at RhlR in Pseudomonas aeruginosa assessed as rhamnolipid production at 10 uM incubated for 24 hrs by Orcinol staining based assay relative to control; parameters: scale not given: the % may be the effect or the level left
Pseudomonas aeruginosa [8] = assay: Antibacterial activity against Pseudomonas aeruginosa assessed as bacterial growth at 10 uM incubated for 24 hrs relative to control; format: functional; method in brief: as §2
[9] = target: T1, HTH-type quorum-sensing regulator RhlR (Pseudomonas aeruginosa (strain ATCC 15692 / PAO1 / 1C / PRS 101 / LMG12228)); assay: Agonist activity at Pseudomonas aeruginosa RhlR expressed in Escherichia coli DH5alpha assessed as relative protein activity at 1000 uM incubated for 1.5 hrs by luminescence reporter gene assay relative to control
[10] = target: T1, HTH-type quorum-sensing regulator RhlR (Pseudomonas aeruginosa (strain ATCC 15692 / PAO1 / 1C / PRS 101 / LMG12228)); assay: Antagonist activity at Pseudomonas aeruginosa RhlR expressed in Escherichia coli DH5alpha assessed as relative protein activity at 10 uM incubated for 1.5 hrs in presence of N-butyryl-L-homoserine lactone by luminescence reporter gene assay relative to control; parameters: scale not given: the % may be the effect or the level left; method in brief: as §1

In the case of `CCCCCCCCCC(O)CC(=O)CCc1ccc(O)c(OC)c1` (centres undefined), the Activity [1] is reported as “Active”, the Activity [2] is reported as 2% and the Activity [3] is reported as 36%. For the same compound, the Activity (Pseudomonas aeruginosa [4]) was “inactive”.
For `CCCC(O)CC(=O)/C=C/c1ccc(O)c(OC)c1` (centres undefined), the Activity [5] was 65%, the Activity [6] was 57% and the Activity [7] was 73%. For the same compound, the Activity [1] was 82%, the Activity [2] was 4% and the Activity [3] was 65%. The Activity (Pseudomonas aeruginosa [8]) was 102%, the Activity [9] was 5% and the Activity [10] was 73%. For the same compound, the Activity (Pseudomonas aeruginosa [4]) was 95%.
Compound `CCCCCC(=O)C#Cc1ccc(F)c(F)c1` has an Activity [5] of 56%, an Activity [6] of 58% and an Activity [7] of 60%. For the same compound, the Activity [1] was 71%, the Activity [2] was 3% and the Activity [3] was 17%. The Activity (Pseudomonas aeruginosa [8]) was 100%, the Activity [9] was 5% and the Activity [10] was 39%. The Activity (Pseudomonas aeruginosa [4]) was 88%.
Work on `CCCC(O)C#Cc1ccc(F)c(F)c1` (racemic) yielded an Activity [5] of 60%, an Activity [6] of 49% and an Activity [7] of 73%. It also gave an Activity [1] of 73%, an Activity [2] of 3% and an Activity [3] of 32%. For the same compound, the Activity (Pseudomonas aeruginosa [8]) was 100%, the Activity [9] was 5% and the Activity [10] was 45%. It also gave an Activity (Pseudomonas aeruginosa [4]) of 104%.
For `CCCC(O)CC(=O)/C=C/c1ccc(OC)cc1` (centres undefined), the Activity [1] was “Active”, the Activity [2] was 1% and the Activity [3] was 55%. For the same compound, the Activity (Pseudomonas aeruginosa [4]) was “inactive”.
Compound `CCCC(O)CC(=O)/C=C/c1ccc(O)c(O)c1` (centres undefined) has an Activity [5] of 72%, an Activity [6] of 50% and an Activity [7] of 56%. The Activity [1] was 84%, the Activity [2] was 3% and the Activity [3] was 43%. It also gave an Activity (Pseudomonas aeruginosa [8]) of 99%, an Activity [9] of 5% and an Activity [10] of 60%. For the same compound, the Activity (Pseudomonas aeruginosa [4]) was 104%.
In the case of `CCCCCC(=O)C#Cc1ccc(O)c(OC)c1`, the Activity [1] is reported as “Active”, the Activity [2] is reported as 3% and the Activity [3] is reported as 29%. For the same compound, the Activity (Pseudomonas aeruginosa [4]) was “inactive”.
With `CCC[C@@H](O)C#Cc1ccc(F)c(F)c1` the Activity [5] was 60%, the Activity [6] was 48% and the Activity [7] was 60%. For the same compound, the Activity [1] was 74%, the Activity [2] was 3% and the Activity [3] was 25%. The Activity (Pseudomonas aeruginosa [8]) was 98%, the Activity [9] was 5% and the Activity [10] was 45%. The Activity (Pseudomonas aeruginosa [4]) was 102%.
`CCCC(O)CC(=O)/C=C/c1ccc(O)cc1` (centres undefined) was tested, and the Activity [1] was “Active”, the Activity [2] was 1% and the Activity [3] was 51%. For the same compound, the Activity (Pseudomonas aeruginosa [4]) was “inactive”.
For `CCCCCCCC(O)CC(=O)CCc1ccc(O)c(OC)c1` (centres undefined), the Activity [2] was 2% and the Activity [3] was 90%.
`CCCC(O)CC(=O)/C=C/c1ccc(N(C)C)cc1` (centres undefined) gave an Activity [2] of 2% and an Activity [3] of 53%.
`CCCC(O)CC(=O)CCc1ccc(O)c(O)c1` (centres undefined) gave an Activity [2] of 2% and an Activity [3] of 47%.
`CCCCC(O)CC(=O)CCc1ccc(O)c(OC)c1` (centres undefined) was tested, and the Activity [2] was 2% and the Activity [3] was 62%.
